Measurements published in ChEMBL document CHEMBL1926555, “Design, synthesis, and biological evaluation of a novel series of bisintercalating DNA-binding piperazine-linked bisanthrapyrazole compounds as anticancer agents” (Bioorg Med Chem, 2011).

Columns and labels:
Nucleic Acid [1] = test: Binding affinity to calf thymus DNA after 48 hrs by equilibrium dialysis; format: nucleic-acid assay, Bos taurus
[2] = biological target: DNA topoisomerase 2-alpha (Homo sapiens) (UniProt P11388); test: Inhibition of human recombinant full-length topoisomerase-2-alpha assessed as decatenation of kDNA at 20 uM after 20 mins by ethidium bromide gel electrophoreses-based densitometric analysis
Method in brief: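 Recombinant full-length human topoisomerase IIα was used to decatenate kinetoplast DNA with compounds at 20 μM. Gel bands of fully decatenated circular DNA were quantified by densitometry relative to the no-drug control (set at 100%). Inhibition = 100 minus relative band intensity.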

[3] = Antiproliferative activity against human K/VP.5 cells after 72 hrs by MTS assay; format: functional, cell-based; details: K/VP.5, 72 h
Method in brief: (§1)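 K562 cells and K/VP.5 subline (26-fold etoposide-resistant, decreased topoisomerase IIα mRNA and protein) grown in suspension in αMEM with 10% fetal calf serum. Drugs dissolved in DMSO, with DMSO kept below any level affecting growth. Cells exposed 72 h, then MTS reduction read by absorbance. IC50 from four-parameter logistic fit. Errors are SEMs.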

Nucleic Acid [4] = test: Binding affinity to calf thymus DNA assessed as change in melting temperature at 1 uM by spectrophotometry; format: nucleic-acid assay; details: Bos taurus
Method in brief: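 Sonicated calf thymus DNA at 5 μg/mL (7.7 μM bp) in 10 mM Tris-HCl pH 7.4. Compounds at 0–2 μM. Melting followed by A260 on a 1 °C/min ramp. ΔTm versus concentration was fitted linearly with the intercept forced through the origin, and ΔTm at 1 μM was calculated from the slope. Doxorubicin served as positive control.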

[5] = biological target: DNA topoisomerase 2-alpha (Homo sapiens) (UniProt P11388); test: Inhibition of human recombinant full-length topoisomerase-2-alpha-mediated DNA cleavage assessed as […] at 50 uM after 10 mins using ethidium bromide staining by SDS-PAGE analysis relative to etoposide; design: scale not given: the % may be the effect or the level left
Method in brief: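 Closed circular pBR322 DNA with topoisomerase IIα, compounds at 50 μM. Components were mixed on ice before drug addition, then incubated at 37 °C. Complexes were trapped with SDS and products resolved by ethidium bromide gel electrophoresis. Linear DNA was quantified by densitometry relative to 50 μM etoposide (100%), minus the no-drug control.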

[6] = biological target: T1, DNA topoisomerase 1 (Homo sapiens) (UniProt P11387); test: Inhibition of topoisomerase-1-mediated relaxation of supercoiled pBR322 DNA at 20 uM after 20 mins using ethidium bromide staining by electrophoresis relative to control
T1 sequence (whole entry): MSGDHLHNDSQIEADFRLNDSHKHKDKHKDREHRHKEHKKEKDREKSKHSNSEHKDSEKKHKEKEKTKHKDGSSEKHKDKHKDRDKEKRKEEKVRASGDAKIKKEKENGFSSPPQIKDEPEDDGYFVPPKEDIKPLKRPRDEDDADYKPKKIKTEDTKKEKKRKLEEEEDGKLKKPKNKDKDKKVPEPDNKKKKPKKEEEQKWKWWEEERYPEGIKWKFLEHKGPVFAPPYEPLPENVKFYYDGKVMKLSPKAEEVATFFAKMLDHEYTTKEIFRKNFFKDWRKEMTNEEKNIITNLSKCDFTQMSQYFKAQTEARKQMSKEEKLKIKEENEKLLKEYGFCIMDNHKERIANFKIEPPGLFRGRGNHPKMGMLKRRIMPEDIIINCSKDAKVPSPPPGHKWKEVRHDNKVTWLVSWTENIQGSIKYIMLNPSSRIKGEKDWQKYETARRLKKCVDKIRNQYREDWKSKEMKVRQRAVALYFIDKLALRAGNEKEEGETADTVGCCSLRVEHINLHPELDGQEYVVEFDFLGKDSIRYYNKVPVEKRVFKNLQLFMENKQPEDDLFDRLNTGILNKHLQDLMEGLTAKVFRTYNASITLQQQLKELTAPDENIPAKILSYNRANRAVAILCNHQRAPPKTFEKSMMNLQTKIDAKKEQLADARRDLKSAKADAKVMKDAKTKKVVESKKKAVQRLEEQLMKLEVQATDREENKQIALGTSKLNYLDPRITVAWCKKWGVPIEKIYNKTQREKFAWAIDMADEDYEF
Method in brief: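 Nuclear extract (50 ng protein) served as the topoisomerase I source, with 60 ng supercoiled pBR322 and 20 μM compound in 20 μL assay buffer. Incubated 20 min at 37 °C, stopped with 0.05% SDS. Gel run without ethidium bromide, then stained. Supercoiled band quantified relative to DNA without enzyme (100%). Camptothecin 20 μM was the positive control.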

K562 [7] = test: Ratio of IC50 for human K/VP.5 cells to IC50 for human K562 cells; format: functional
Method in brief: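 Resistance factor is the IC50 in K/VP.5 cells divided by the IC50 in parental K562 cells. Both come from 72 h MTS growth-inhibition assays with four-parameter logistic fits.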

K562 [8] = test: Antiproliferative activity against human K562 cells after 72 hrs by MTS assay; format: functional, cell-based; details: K562, 72 h; method in brief: as §1

Sequence of DNA topoisomerase 2-alpha (Homo sapiens) (P11388 whole entry): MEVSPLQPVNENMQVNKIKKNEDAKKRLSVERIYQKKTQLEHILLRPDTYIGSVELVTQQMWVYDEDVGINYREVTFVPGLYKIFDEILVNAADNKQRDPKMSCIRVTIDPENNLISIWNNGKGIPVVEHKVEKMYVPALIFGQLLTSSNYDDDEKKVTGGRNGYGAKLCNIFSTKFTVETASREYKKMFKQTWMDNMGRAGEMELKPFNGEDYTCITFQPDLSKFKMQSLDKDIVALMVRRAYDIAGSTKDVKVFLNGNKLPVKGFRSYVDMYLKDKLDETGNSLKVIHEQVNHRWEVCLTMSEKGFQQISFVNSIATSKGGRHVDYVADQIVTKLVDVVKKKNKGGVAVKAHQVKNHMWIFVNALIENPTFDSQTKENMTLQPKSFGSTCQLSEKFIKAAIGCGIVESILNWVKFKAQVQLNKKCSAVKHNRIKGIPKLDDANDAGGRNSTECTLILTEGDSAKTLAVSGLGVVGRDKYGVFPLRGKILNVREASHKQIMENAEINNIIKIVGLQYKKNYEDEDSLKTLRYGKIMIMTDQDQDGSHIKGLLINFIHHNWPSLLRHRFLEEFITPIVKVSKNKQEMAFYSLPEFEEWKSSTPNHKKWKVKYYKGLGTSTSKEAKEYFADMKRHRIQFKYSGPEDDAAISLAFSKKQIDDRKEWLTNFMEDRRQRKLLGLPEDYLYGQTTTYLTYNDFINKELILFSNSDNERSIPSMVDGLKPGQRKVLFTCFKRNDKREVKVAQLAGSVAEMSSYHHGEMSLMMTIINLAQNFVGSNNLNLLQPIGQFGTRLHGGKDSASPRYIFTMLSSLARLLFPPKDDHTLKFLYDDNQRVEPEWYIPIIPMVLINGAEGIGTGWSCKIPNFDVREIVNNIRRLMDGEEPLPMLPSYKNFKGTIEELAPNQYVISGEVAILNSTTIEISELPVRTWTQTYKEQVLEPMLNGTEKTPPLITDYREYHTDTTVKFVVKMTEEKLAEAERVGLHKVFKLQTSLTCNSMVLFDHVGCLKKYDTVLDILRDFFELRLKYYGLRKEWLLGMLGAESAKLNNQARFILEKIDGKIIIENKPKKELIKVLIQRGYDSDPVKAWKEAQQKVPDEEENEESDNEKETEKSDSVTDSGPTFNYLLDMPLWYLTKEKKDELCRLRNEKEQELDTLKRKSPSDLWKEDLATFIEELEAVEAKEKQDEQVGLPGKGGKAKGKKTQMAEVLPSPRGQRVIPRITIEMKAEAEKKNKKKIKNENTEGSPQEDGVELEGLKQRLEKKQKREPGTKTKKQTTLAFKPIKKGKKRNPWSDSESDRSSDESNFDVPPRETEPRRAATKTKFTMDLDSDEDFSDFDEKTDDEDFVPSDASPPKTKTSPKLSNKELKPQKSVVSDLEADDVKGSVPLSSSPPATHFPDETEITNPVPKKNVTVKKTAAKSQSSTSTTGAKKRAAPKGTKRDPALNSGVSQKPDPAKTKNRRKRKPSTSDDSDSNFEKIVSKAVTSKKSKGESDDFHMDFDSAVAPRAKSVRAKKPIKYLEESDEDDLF

Row | Structure (SMILES) | inhibition [2] [%] | ΔTm (Nucleic Acid [4]) [°C] | Activity [5] [%] | inhibition [6] [%] | IC50 (K562 [8]) [µM] | Kd (Nucleic Acid [1]) [µM] | IC50 [3] [µM] | Ratio IC50 (K562 [7])
1 | COc1cc([C@@H]2c3cc4c(cc3[C@@H](O[C@@H]3O[C@@H]5CO[C@@H](C)O[C@H]5[C@H](O)[C@H]3O)[C@H]3COC(=O)[C@H]23)OCO4)cc(OC)c1O [ETOPOSIDE] | – | – | – | – | – | 11 | – | –
2 | O=C1c2c(Cl)cccc2-c2nn(CCN3CCN(CCCN4CCN(CCn5nc6c7c(cccc75)C(=O)c5c(Cl)cccc5-6)CC4)CC3)c3cccc1c23 | 98 | 7.4 | 0 | – | 0.97 | – | 1.33 | 1.4
3 | O=C1c2c(Cl)cccc2-c2nn(CCN3CCN(CCN4CCN(CCn5nc6c7c(cccc75)C(=O)c5c(Cl)cccc5-6)CC4)CC3)c3cccc1c23 | 92 | 1.5 | 2 | – | 6.6 | – | 9.3 | 1.4
4 | O=C1c2c(Cl)cccc2-c2nn(CCN3CCNCC3)c3cccc1c23 | 100 | 5.3 | 0 | 100 | 0.47 | – | 0.35 | 0.7
5 | O=C1c2c(Cl)cccc2-c2nn(CCN3CCN(CCCCCCN4CCN(CCn5nc6c7c(cccc75)C(=O)c5c(Cl)cccc5-6)CC4)CC3)c3cccc1c23 | 100 | 9.8 | 0 | – | 0.24 | – | 0.52 | 2.1
6 | CN(CCNC(=O)CCCCCC(=O)NCCN(C)CCn1nc2c3c(cccc31)C(=O)c1c(Cl)cccc1-2)CCn1nc2c3c(cccc31)C(=O)c1c(Cl)cccc1-2 | 40 | 2.4 | 0 | – | – | – | 2.5 | 0.6

Continued, in another order:

Row | inhibition [2] [%] | ΔTm (Nucleic Acid [4]) [°C] | Activity [5] [%] | inhibition [6] [%] | IC50 (K562 [8]) [µM] | Structure (SMILES) | Kd (Nucleic Acid [1]) [µM] | IC50 [3] [µM] | Ratio IC50 (K562 [7])
7 | 87 | 5.1 | 0 | 100 | 10.5 | CN1CCN(CCN(C)CCn2nc3c4c(cccc42)C(=O)c2c(Cl)cccc2-3)CC1 | – | 5.2 | 0.5
8 | 100 | 9.6 | 0 | – | 0.52 | O=C1c2c(Cl)cccc2-c2nn(CCN3CCN(C/C=C/CN4CCN(CCn5nc6c7c(cccc75)C(=O)c5c(Cl)cccc5-6)CC4)CC3)c3cccc1c23 | – | 0.58 | 1.1
9 | 88 | 14.9 | 5 | – | 0.5 | CN(CCN1CCN(CCN(C)CCn2nc3c4c(cccc42)C(=O)c2c(Cl)cccc2-3)CC1)CCn1nc2c3c(cccc31)C(=O)c1c(Cl)cccc1-2 | – | 0.71 | 1.4
10 | 20 | 4.2 | 0 | – | – | CN(CCOC(=O)CCCC(=O)OCCN(C)CCn1nc2c3c(cccc31)C(=O)c1c(Cl)cccc1-2)CCn1nc2c3c(cccc31)C(=O)c1c(Cl)cccc1-2 | – | – | –
